Measured values reported in the EternaBench riboswitch data.

Tested on: MS2 coat protein
Assay: apparent Kd, MS2 coat protein; higher = weaker binding; RNA-MaP array; FMN 200 µM where present
In short: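 Each design was made on Illumina sequencing-chip clusters by stalled E. coli RNA polymerase and titrated with SNAP-549-labelled MS2 coat protein from 0.7 or 1.5 nM, doubling to 3 µM, in the absence and then the presence of constant ligand. The buffer was 100 mM Tris-HCl pH 7.5, 80 mM KCl, 4 mM MgCl2, BSA, DTT, yeast tRNA and Tween-20. The apparent Kd is the median of filtered per-cluster fits of binding curves, with green signal normalised to red-channel RNA signal and control-cluster median Fmax.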

[1] = designed as: OFF switch for flavin mononucleotide, no ligand
[2] = ligand present: flavin mononucleotide, designed as: OFF switch for flavin mononucleotide
[3] = designed as: ON switch for flavin mononucleotide, no ligand
[4] = ligand present: flavin mononucleotide, designed as: ON switch for flavin mononucleotide

Row | Sequence | apparent Kd [1] | apparent Kd [2] | apparent Kd [3] | apparent Kd [4]
1 | AAGAAGUCAGGAUAUGCUGCUCGUCACUUGCGUGAUGAGUAGCAGAAGGGACAUGAGGAUCACCCAUGUAAAGU | 51.6 nM | 79.7 nM |  | 
2 | AGUGUGUGGCAGGAUAUUCCGGUCGUUGGUCGGGAAGAAGGGUCUACAUGAGGAUCACCCAUGUGACCGGUUGA | 25.6 nM | 25.6 nM |  | 
3 | GGUGGCGUGAUAACGCUAGCUAUAACAUGAGGAUCACCCAUGUAGGAUAUCCCGCCGUGAGGGCGGGAGAAGGACAACCGAUGG | 28.5 nM | 30.8 nM |  | 
4 | UGCAUGUAUGAGAAGGCUAAUUUGGACAUUAUUUAUGAUGAUGUUUAGGUUAGAGGAUAUUGGGACAUGAGGAUCACCCAUGUA | 21.5 nM | 18 nM |  | 
5 | UUUCGUCUCGAGAAGGUCUAUCGACAUGAGGAUCACCCAUGUUGCCAUGGAAGGAUAUCGAAGGCAGCACGGGAAAUAGUCCGG |  |  | 78.3 nM | 14 nM
6 | GAACUGAAGCAUAGCUUUAGUCGUACAUGAGGAUCACCCAUGUAGGAUAUGGUAGGCAUAGCUUACUAGAAGGAUAGAGUGAUU | 96.5 nM | 67.9 nM |  | 
7 | CACGAAGGAGGAUAUAUUAAGGCAGAUCCUAUACAUCGGUUACAUGAGGAUCACCCAUGUAGAAGGCCUACAAA | 49 nM | 185 nM |  | 
8 | AAAUCGGCGGAGAAGGGACCUUUACCCUAUCGGUCAGGAUAUCCGCUACAUGAGGAUCACCCAUGUGCCGGGUGUCCGCGUGUG | 22.2 nM | 12.2 nM |  | 
9 | CCCGACCAGAAGUCGGUACGGAGGAGAAGGCGCCUCCUGGGUCCACAUGAGGAUCACCCAUGUGGCGAGGAUAUCCUCAGUUUU | 13.7 nM | 119 nM |  | 
10 | AGUCGGAGCAGAGGAUAUAUACAUGAGGAUCACCCAUGUAAAUGAAUAAGCUGGAAACAGCAUGUAUAGAAGGCUGCUCCGACA | 45.6 nM | 125 nM |  | 
11 | UUCAGCGAUCAAGGAUAUCUAUAUUCAUGAGGACAUGAGGAUCACCCAUGUUGAUUACCCAUGAGGGAGAAGGUGGACAUGAGG |  |  | 40.1 nM | 23.5 nM
12 | GGAGCUCACAUCUACAUGAGGAUCACCCAUGUCAAAAGACAUGAGGAUAUGCAUCCUAAUUGGAUGCAGAAGGCAUGGAGCUCC |  |  | 946 nM | 57.4 nM
13 | CGGCAAGUCACAGGAUAUGGUGAUGUACAUGAGGAUCACCCAUGUCCGUCUUCUCUCACAAGAUGCCAGAAGGGUGACCUCCGG |  |  | 760 nM | 131 nM
14 | CUAGAUAUGUAAGGAUAUAUAGUGGAAUACACUAUAGAAGGUAUGUGAUAACAUGAGGAUCACCCAUGUCAUUGGAUAUCUAGA |  |  | 67.5 nM | 60.3 nM
15 | UGUCGGAGCAUAGGAUAUUACAUGAGGAUCACCCAUGUAUGAACCAAUAGCUGGAAACAGCAAUGUAAGAAGGCUGCUCCGACA | 5.16 nM | 8.98 nM |  | 
16 | AUUAACUACAUAGGAUAUUGAUACAUGAGGAUCACCCAUGUCACCCAUGUUUAUUUAUCAAUUGACAAGAAGGAUGUGGUUACA |  |  | 69.8 nM | 46.5 nM
17 | UCCCGUUGUCAGAAGGCUCCUCGUAACCCGAGGAGAGGAUAUGACACAUGAGGAUCACCCAUGUGCCCGGUCGUGACAAAGGUG | 11.7 nM | 158 nM |  | 
18 | AGGCCACAAGGAUAUACAUGAGGAUCACCCAUGUAGAAAGACGUGUGGUCAUGUUCGAGUAGAAGGUGUAGCGG | 12.9 nM | 12.7 nM |  | 
19 | GGGACGAAAGUCGAACGAUGUAGCAGAAGGACAUGAGGAUCACCCAUGUCAGCUGUAACAGCCAUGUAGGAUAUGCUACAUCCC | 4.61 nM | 5.96 nM |  | 
20 | UUUUUGUGAGGAUAUCAGUAGUAAAAAAAUAAAAUUACUACUGAGAAGGCACAUGAGGAUCACCCAUGUUUUUU | 41.7 nM | 96.5 nM |  | 
21 | CCUUUCCGAGGAUAUACAUGAGGAUCACCCAUGUGAUCCUAAGGCUGAUCAAGCCUAUGUAGAAGGCGCAAAUC | 133 nM | 182 nM |  | 

Row | Sequence | apparent Kd [1] | apparent Kd [2] | apparent Kd [3] | apparent Kd [4]
22 | GUAGAGUAGUGAGGAUAUACGAGCUCGAUAGAGCGGCGAUCCAUUAAUACAUGAGGAUCACCCAUGUAGAAGGCACUUCUCUAC | 5.83 nM | 72 nM |  | 
23 | GAUCUGUCGGUUGACCCAACAUGAGGAUCACCCAUGUAUGUGGAGGAUAUCUAGAUCUGCGGACGAGAGAAGGCCGCAUACGUU | 69 nM | 421 nM |  | 
24 | CGCUGUCACGCAGGAUAUGCAAUGGAUUACAUUGCAGAAGGGCGAUCACAUGAGGAUCACCCAUGUGUAGACAGUGAAGAAGAG |  |  | 738 nM | 45.8 nM
25 | AAUAACAGAGGAUAUACUGUUUUAUGUAUUUAUUAUUUUAAACAUGAGGAUCACCCAUGUAGAAGGCUGAUUAA | 30.2 nM | 27 nM |  | 
26 | AAAAAACAUGAGGAUCACCCAUGUCAGGAUAUCGAAAAAAAAAAAAAAAAAAAAAAAACGAGAAGGGACAAAAA | 99.3 nM | 104 nM |  | 
27 | AACUCACAUGAGGAUCACCCAUGUGAGGAUAUAUAAAUAUAUAUGUUAUUAUAUAUUUAUAGAAGGCGCGUGAU | 44.1 nM | 46.9 nM |  | 
28 | AGUAAGAUGCAGAAGGUGUCAGCGAGAGCUGCGACAUGAGGAUCACCCAUGUACCGGUGACGGUACAAGGAUAUGCAUCUUACA |  |  | 882 nM | 360 nM
29 | AAAAAUGGAGGAUAUACAUGAGGAUCACCCAUGUGUGGCCAUACUAUGUGCUCGUCAGGUAGAAGGCCAAAAAA | 28.7 nM | 46 nM |  | 
30 | UACUGGUGUGAGAAGGGACGUAUCUCCAUGAGGGUAGGGCUAUUAGAGAAGUCAGGAUAUCACAUGAGGAUCACCCAUGUGACG | 8.25 nM | 9.9 nM |  | 
31 | AAAAAGUCAGGAUAUGUGAAAAAAAAAAAAAAAAAAAAAAAACAGAAGGGACAUGAGGAUCACCCAUGUAAAAA | 54.1 nM | 62.3 nM |  | 
32 | UUGGACGUCGUAGGAUAUGUAGGAUAUUCCUACAUGAGGAUCACCCAUGUUGACAUGGAAGAAGGCCAGAAGGACGAUGUCCAU |  |  | 930 nM | 100 nM
33 | UAAUUGUGAGGAUAUUCGUUUUACACGGAGACGUGUAGAACGGAGAAGGCACAUGAGGAUCACCCAUGUUCCUU | 18 nM | 100 nM |  | 
34 | AUUGGUGAGUAGAAGGUACGAUAUUAGUUAUAGUAAGGAUAUACUAACAUGAGGAUCACCCAUGUAUAAAUGGAUAAAUUAUCU |  |  | 11.7 nM | 8.98 nM
35 | GGUUGGCGAGGAUAUACAUGAGGAUCACCCAUGUGGUCCUGCGGUGGUAUCGCCCUUUGUAGAAGGCGCGGGUC | 112 nM | 117 nM |  | 
36 | UUUUUUGUUGUGAGGAUAUCGUUGUGGAUGUGGAUCGAGAAGGCACAUGAGGAUCACCCAUGUUUGUUGUGGUU | 102 nM | 158 nM |  | 
37 | AGGAAACAUGAGGAUCACCCAUGUAAAAAUAUGGGAGGAUAUGCGAAAAGAAACAAAGAAGCAGAAGGCCUAAGAA |  |  | 89.8 nM | 23.1 nM
38 | AAUAUGAGCUGGUUAUAAAACCUGACAUGAGGAUCACCCAUGUAGGAUAUCAGCACGAUAAGUGCUGAGAAGGACAUCCAGCUC | 13.4 nM | 14 nM |  | 
39 | UUAAUGUGAGGAUAUCAGGUGUGCUAGCGUACUGGUACAUCUGAGAAGGCACAUGAGGAUCACCCAUGUUCCUG | 22.1 nM | 77.6 nM |  | 
40 | UGUUAAUAAGAGAAGGAGGACUUCAUGAGGAUCACCCAUGUGUUAGUACUUAGGAUAUUUAAUAACAUGAGGAUCACCCAUGUC |  |  | 45.2 nM | 40.4 nM
41 | CAUAACUUUUCUCAUGUAAACAUGAGGAUCACCCAUGUAAUGAGAAGGAGGAGGAAGAGAGAAUCCUAGGAUAUCAGAAUUGUU | 6.41 nM | 6.84 nM |  | 
42 | AUACUGAGCGUAAAUUACCUUAACAUGAGGAUCACCCAUGUGGAGGAUAUUGACCUAGCAAAGCUCGAGAAGGCCACUGGGAUG | 17.5 nM | 18.1 nM |  | 
